Compound activity (PubChem BioAssay)
The list is not random: actives were taken first. Their share in the collection is about 0.83%.
RGS16-Gao HTS – regulators of human RGS16-Galphao interaction | O15492+P09471 | bead-based flow cytometry RGS16-Galphao binding, fluorescence; actives lie on both sides | binding response (% of control), % at 10 µM | 220,000 compounds, 0.38% hits | AID 1441;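 also: Galphao activated by GDP with aluminum fluoride before binding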
Target sequence (O15492 whole entry, looked up): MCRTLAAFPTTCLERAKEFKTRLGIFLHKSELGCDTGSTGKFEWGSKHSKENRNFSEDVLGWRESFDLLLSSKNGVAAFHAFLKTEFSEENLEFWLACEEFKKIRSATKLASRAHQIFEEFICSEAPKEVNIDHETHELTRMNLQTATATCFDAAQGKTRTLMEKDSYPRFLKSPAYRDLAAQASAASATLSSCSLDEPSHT
Target sequence (P09471 whole entry, looked up): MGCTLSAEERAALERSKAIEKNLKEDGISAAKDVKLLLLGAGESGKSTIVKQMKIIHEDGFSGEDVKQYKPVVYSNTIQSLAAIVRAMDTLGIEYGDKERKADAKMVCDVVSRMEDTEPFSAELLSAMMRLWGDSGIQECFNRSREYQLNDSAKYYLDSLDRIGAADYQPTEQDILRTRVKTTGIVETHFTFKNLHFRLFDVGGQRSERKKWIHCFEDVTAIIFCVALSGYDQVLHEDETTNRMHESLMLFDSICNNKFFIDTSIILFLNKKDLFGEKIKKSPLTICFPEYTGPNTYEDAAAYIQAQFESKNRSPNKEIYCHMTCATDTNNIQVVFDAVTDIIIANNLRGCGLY
RGS7-Gao reg – modulates binding of RGS7 to human Galphao; Multiplexed bead flow cytometry; actives lie on both sides; binding response (% of control), % at 10 µM; 220,000 compounds, 0.35% hits; P09471; in the data active = binding response below about 49% or above about 150%; inconclusive = no clear call, values can overlap the other calls; inactive = in between;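 also: fluorescent Galphao held in activated GDP-AlF4 state binding bead-coupled RGS7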
Target sequence (P09471 whole entry, looked up): as above
ABCB1 block – human ABCB1 inhibition, ABCG2 as counter-screen. P08183. CCRF-Adr cells, JC-1 efflux, flow cytometry. inhibition, % at 6.6 µM. 190,000 compounds, 0.067% hits; in the data active = inhibition above about 40%;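 also: 0% = vehicle and 100% = reference inhibitor; higher value means more JC-1 retained so stronger ABCB1 efflux block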
RGS8-Gao – regulators of human RGS8-Galphao interaction. P09471. AID 1423. multiplexed bead flow cytometry, RGS8-Galphao binding; actives lie on both sides. 220,000 compounds, 0.34% hits. response (percent of control binding), % at 10 µM; in the data active = response below about 60% or above about 140%; inactive = in between;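 also: Galphao activated as the GDP aluminium fluoride complex binding bead-coupled RGS8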
RGS4-Gao reg – modulates binding of RGS4 to human Galphao. Multiplexed bead flow cytometry; actives lie on both sides. 220,000 compounds, 0.33% hits. binding response (% of control), % at 10 µM. AID 1415; in the data active = binding response below about 49% or above about 150%; inactive = in between;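 also: fluorescent Galphao activated with aluminum fluoride binding bead-coupled RGS4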
ABCG2 inh – blocks JC-1 efflux by human ABCG2 transporter | Q9UNQ0 | IgMXP3 cells, flow cytometry | inhibition, % at 6.6 µM | 190,000 compounds, 0.1% hits | AID 1325;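 active = inhibition above 80%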;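 also: 0% = DMSO and 100% = nicardipine control wells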
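Test system: IgMXP3 cells (ABCG2) mixed with DDAO far-red-labelled CCRF-Adr cells (ABCB1). Reagent: JC-1 transporter substrate. Compound dosing: single test compound dose, 6.6 µM final. Times: 10 min compound exposure, 25 °C. Detection: flow cytometry of retained JC-1 fluorescence. Read-out basis: efflux inhibition in percent versus controls. Controls: nicardipine and DMSO wells.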
RGS-Gao – RGS4-Galphao interaction regulator (human); shares compounds with RGS16-Gao HTS; multiplexed bead flow cytometry, RGS–Galpha-o binding; RGS4–Galpha-o binding response, % at 10 µM; 1,600 compounds, 99% hits;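 also: fluorescently labeled Galpha-o bound to GDP with aluminium fluoride binding biotinylated RGS beads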
Biotin-avidin – interferes with biotinylated probe binding to avidin beads; shares compounds with RGS16-Gao HTS; streptavidin beads, fluorescein-biotin binding, flow cytometry; inhibition, % at 10 µM; 1,700 tested, under 10 active; AID 1783;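 active = inhibition above 50%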;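 also: median green fluorescence of gated singlet beads compared with DMSO control wells; 0% = DMSO wells and 100% = complete loss of bead fluorescence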
RGS8-Gao confirm – RGS8-Galphao interaction regulation, single point confirmation. binding response (% of control), % at 10 µM. shares compounds with RGS16-Gao HTS. 1,700 compounds, 3% hits. AID 1836. bead-based flow cytometry RGS8-Galphao binding, fluorescence; actives lie on both sides; in the data active = binding response below about 72% or above about 130%; inactive = in between;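 also: Galphao activated as GDP AlF4 complex before binding bead RGS8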
RGS7-Gao single – confirmation of regulators of human RGS7-Galphao interaction. 1,700 compounds, 7.8% hits. response (percent of control binding), % at 10 µM. AID 1837. bead-based flow cytometry RGS7-Galphao binding; actives lie on both sides. shares compounds with RGS16-Gao HTS; in the data active = response below about 75% or above about 130%; inactive = in between;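 also: fluorescent Galphao activated with GDP and aluminum fluoride binding bead-coupled RGS7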
RGS16-Gao conf – confirmation of regulators of human RGS16-Galphao interaction; shares compounds with RGS16-Gao HTS; bead-based flow cytometry, RGS16-Galphao binding; actives lie on both sides; response (% of control binding), % at 10 µM; 1,700 compounds, 4% hits; in the data active = response below about 74% or above about 130%; inactive = in between;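 also: Galphao activated as the GDP aluminium fluoride complex binding bead-coupled RGS16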
RGS4-Gao confirm – confirmation of regulators of human RGS4-Galphao interaction | shares compounds with RGS16-Gao HTS | 1,700 compounds, 4% hits | RGS4-Galphao binding, multiplexed bead flow cytometry; actives lie on both sides | binding response (% of control), % at 10 µM; in the data active = binding response below about 74% or above about 130%; inactive = in between
RGS19-Gao conf – confirmation of regulators of human RGS19-Galphao interaction; response (percent of control binding), % at 10 µM; 1,700 compounds, 5% hits; AID 1841; bead-based flow cytometry RGS19-Galphao binding; actives lie on both sides; shares compounds with RGS16-Gao HTS; in the data active = response below about 50% or above about 160%; inactive = in between;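 also: 100% = no compound control and 0% = blank background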
Numbers without * were called inactive; ? = inconclusive; . = no result given; [ ] = another dose, or the depositor's remark. Unless noted, no rule for the calls is given here.

SMILES	RGS16-Gao HTS	RGS7-Gao reg	ABCB1 block	RGS8-Gao	RGS4-Gao reg	ABCG2 inh	RGS-Gao	Biotin-avidin	RGS8-Gao confirm	RGS7-Gao single	RGS16-Gao conf	RGS4-Gao confirm	RGS19-Gao conf
CCC(C)Sc1nc(O)cc(=O)[nH]1 (stereo not given)	131	248*[activator]	0	89	110	0	110*	2	98	104	100	101	88
Cc1cc([N+](=O)[O-])nn1CC(=O)NCCCn1ccnc1	133	269*[activator]	0	122	147	4	147*	-2	102	80	89	90	61
CCCCOc1ccc(Cc2cnc(N)nc2N)cc1	100	?	.	99	100	.	.	.	.	.	.	.	.
CCOC(=O)C1CCCN(C(=O)/C=C/c2ccc(Cl)cc2)C1 (stereo not given)	109	106	1	101	104	4	.	.	.	.	.	.	.
CC(C)N=c1c([N+](=O)[O-])nn(C)n1O	101	102	0	101	100	3	.	.	.	.	.	.	.
O=C(N=Nc1c(O)[nH]c2ccc(Br)cc12)c1cc(-c2cccs2)nc2ccccc12	104	?	0	103	103	3	.	.	.	.	.	.	.
O=C(CCCNS(=O)(=O)c1ccc(Cl)c(Cl)c1)NCCc1ccccn1	145	157*[activator]	1	143*[activator]	145	2	145*	0	98	101	100	97	98
O=C(CSc1nc2ccccc2[nH]1)N1CCN(S(=O)(=O)c2ccc(Cl)cc2)CC1	101	101	1	101	102	2	.	.	.	.	.	.	.
CCn1c(SCc2cccc(C(F)(F)F)c2)nnc1-c1ccco1	21	42*	5	48*	46*	46	.	0	99	91	100	99	103
CCN1C(c2ccc(F)cc2)=CS/C1=C(\C#N)c1nnc2n1-c1ccccc1SC2	100	101	0	102	100	1	.	.	.	.	.	.	.
COc1cccc2c(Cl)c(CCCl)c(C)nc12	99	97	0	101	98	20	.	.	.	.	.	.	.
C#CC[N+](C)(C)CCCCCCCCC	98	105	0	101	100	2	.	.	.	.	.	.	.
COc1ccc(C(=O)Nc2ccc(-c3cn4ccsc4n3)cc2)cc1S(=O)(=O)N1CCOCC1	-56*	-7.2*	0	17*	-46*	-1	.	-1	98	93	99	98	98
Cc1nc2c(=O)oc3ccccc3c2n1-c1ccccc1	296	120	-5	141*[activator]	128	-7	128*	.	.	.	.	.	.
CCSC1=C(C#N)C2(CCCCC2)C(C#N)C(=O)N1 (stereo not given)	90	88	0	94	91	15	.	.	.	.	.	.	.
COc1cccc(C(O)c2cnc(C(C)C)n2C)c1 (stereo not given)	99	?	.	100	96	.	.	.	.	.	.	.	.
CCC(C)N1C(=O)/C(=C/c2c(NCCCOC(C)C)nc3c(C)cccn3c2=O)SC1=S (stereo not given)	111	107	28	102	106	39	.	.	.	.	.	.	.
Cc1ccc(C)n1-c1ccc(C(=O)O)cc1	73	39*	0	61	66	-1	66*	0	96	92	98	98	102
Nc1ccc(-c2ccc(N)cc2C(F)(F)F)c(C(F)(F)F)c1	110	204*[activator]	0	101	118	-2	118*	-2	101	101	97	97	105
COc1cc(S(=O)(=O)N2CCN(C(=O)c3ccccc3)CC2)c(OC)cc1Br	102	100	0	99	100	0	.	.	.	.	.	.	.
CC(=O)c1ccc(-n2c(SCC(=O)c3c[nH]c4ccccc34)nc3ccccc3c2=O)cc1	444	184*[activator]	1	113	179*[activator]	3	.	2	108	110	106	106	97
C=Cn1nc(C)c2ccccc2c1=O	17*	14*	0	16*	25*	2	.	1	99	100	99	99	104
CN=C1c2cc3c(Br)c(OC)ccc3n2CCN1C	153	128	1	97	152*[activator]	3	.	-1	104	95	105	99	96
CCC1=NN(C(=O)Cc2ccc([N+](=O)[O-])cc2)C(O)(c2ccncc2)C1 (stereo not given)	110	104	1	104	106	5	.	.	.	.	.	.	.
O=C(COC(=O)Cc1cn2ccsc2n1)NC12CC3CC(CC(C3)C1)C2	101	101	1	101	102	4	.	.	.	.	.	.	.
SMILES	RGS16-Gao HTS	RGS7-Gao reg	ABCB1 block	RGS8-Gao	RGS4-Gao reg	ABCG2 inh	RGS-Gao	Biotin-avidin	RGS8-Gao confirm	RGS7-Gao single	RGS16-Gao conf	RGS4-Gao confirm	RGS19-Gao conf
Cc1nn(C)c(C(=O)N/N=C/c2cccc3ccccc23)c1Cl	31	28*	1	38*	28*	13	.	-1	98	98	97	100	97
CC1CCCN(C(=O)C2CCN(CC(C)c3ccccc3)CC2)C1 (stereo not given)	111	97	1	98	97	0	.	.	.	.	.	.	.
CC1CCc2c(sc(Nc3nc4c(F)cccc4s3)c2C(N)=O)C1 (stereo not given)	95	98	-1	94	95	-11	.	.	.	.	.	.	.
COc1ccc(CNC(=O)CN(CC2CCCO2)C(=O)CNS(=O)(=O)c2ccccc2)cc1 (stereo not given)	122	209*[activator]	1	86	129	3	129*	2	102	100	100	101	86
Cc1n[nH]c(=S)n1/N=C/c1ccccc1OCc1ccc(Cl)cc1Cl	15*	88	-1	69	92	-5	92*	2	96	105	97	98	98
Cc1nn(-c2ccc(F)cc2)c2sc(C(=O)OC3CCOC3=O)cc12 (stereo not given)	.	.	1	.	.	12	.	0	100	97	99	99	100
